In the library only some 1.4% were active in any assay of this set; here they are far more common.
NR2E3 ag-1 – human photoreceptor-specific nuclear receptor agonism; Q9Y5X4; CHO-S Gal4-NCOR/VP16-NR2E3 two-hybrid, luciferase; inhibition of corepressor binding, % at 3.98 µM; hit rate 0.35% among 360,000;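 active = inhibition above the mean of all tested compounds plus 3 SD, cut at about 70% in these data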;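 note: higher means lower luciferase signal from less NR2E3 corepressor binding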
Target sequence (Q9Y5X4 whole entry, looked up, the tested form may be a part): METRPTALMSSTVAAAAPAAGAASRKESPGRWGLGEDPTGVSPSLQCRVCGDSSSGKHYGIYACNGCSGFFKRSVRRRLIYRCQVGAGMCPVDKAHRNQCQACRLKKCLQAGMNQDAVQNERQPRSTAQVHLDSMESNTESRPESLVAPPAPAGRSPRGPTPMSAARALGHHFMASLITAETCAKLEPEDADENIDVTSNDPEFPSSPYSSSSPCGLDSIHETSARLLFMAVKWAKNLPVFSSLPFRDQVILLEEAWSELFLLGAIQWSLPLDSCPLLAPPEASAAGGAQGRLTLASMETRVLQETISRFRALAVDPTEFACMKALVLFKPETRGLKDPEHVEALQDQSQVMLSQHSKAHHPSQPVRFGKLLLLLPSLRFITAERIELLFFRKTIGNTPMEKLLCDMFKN
PG9 Ab binder – small molecules binding HIV-1 gp120 antibody PG9 | TR-FRET gp120-PG9 antibody binding | inhibition, % at 6.7 µM | hit rate 0.43% among 360,000; in the data active = inhibition above about 8.5%
NR2E3 ag-2 – NR2E3 (human) agonism; hit rate 0.12% among 320,000; GST-NR2E3/biotin-RetCOR TR-FRET, 1536-well; Q9Y5X4; inhibition of corepressor binding, % at 4.78 µM;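 active = percent inhibition above the cutoff of mean plus 3 SD of all tested compounds, set per screening campaign, cut at about 20% in these data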
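System: GST-tagged NR2E3 plus biotinylated RetCOR corepressor; Buffer or medium: pH 7.5 Tris-based buffer; Probe or stimulus: RetCOR corepressor, biotinylated, 7 nM; Doses: compound at 4.8 µM, single dose; Schedule: 5 h incubation at 4 °C; Technique: time-resolved FRET; Evaluation: percent inhibition of TR-FRET ratio; Replication: one well per compound, singlicate testing.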
NR1D1 modulator – modulates human Rev-erb alpha binding to DNA. hit rate 0.79% among 370,000. AID 1259318. activity, % at 10 µM. Rev-erbα–FITC-DNA binding, fluorescence polarization, 90 min;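 active = activity above about 14%, limit read from the data; passing the limit was not always enough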
Rev-erbA confirm – confirmation of modulators of human Rev-erb alpha DNA binding. shares compounds with NR1D1 modulator. Rev-erb alpha FITC-DNA binding, fluorescence polarization, 90 min. activation, % at 25 µM. hit rate 61% among 3,000. AID 1259319;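 active = activation at or above a set limit, or at least 3 SD above the negative control mean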
RORg counter – affects RORgamma DNA binding in a Rev-erb alpha counter-screen. purified RORgamma protein-FITC-DNA binding, fluorescence polarization. AID 1259320. IC50, µM. shares compounds with NR1D1 modulator. hit rate 8% among 910;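 active = Compounds whose fitted half-maximal concentration for disrupting protein-DNA binding is below 10 micromolar; the record names Rev-erb in its text, so the target is in doubt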
Each line names hits and unclear results; the compound was inactive in the other large screens (follow-up assays come after a bar, where shown).

COc1ccc(C(=O)Nc2ccccc2-c2nnn(CC(N)=O)n2)cc1	NR1D1 modulator 96 (no result: NR2E3 ag-2) | Rev-erbA confirm 81 | RORg counter inactive
Cc1ccc2nc(SCC(=O)Nc3ccccc3N3CCOCC3)c(C#N)cc2c1	NR1D1 modulator 28 | Rev-erbA confirm 18
Cc1c(Cl)cc(C(C)C)c(O)c1CN1CCOCC1	NR1D1 modulator 42 (no result: NR2E3 ag-2) | Rev-erbA confirm 43 | RORg counter inactive
Clc1ccc([C@H]2OC[C@@]3(CNCC4CC4)CS[C@H](c4ccc(Cl)cc4)N23)cc1	none (no result: NR2E3 ag-1, PG9 Ab binder, NR2E3 ag-2)
COc1cc(OC)cc(C(=O)Nc2ccc(S(=O)(=O)Nc3cnc4ccccc4n3)cc2)c1	none
C=CCn1c(SCCN2C(=O)c3ccccc3C2=O)nc2scc(-c3ccc(F)cc3)c2c1=O	NR1D1 modulator 21 (no result: NR2E3 ag-2) | Rev-erbA confirm inactive
Cc1cc(NC(=O)c2cccs2)cc(-c2nc3ncccc3o2)c1O	NR1D1 modulator 71 | Rev-erbA confirm 67 | RORg counter inactive
CCOC(=O)c1c(NC(=O)CN(CC)CC)sc2c1CCC2	NR1D1 modulator 33 | Rev-erbA confirm inactive
CCCNC(=O)c1ccc(N2CCC3(CC2)CC(c2ccccc2)=NO3)c(NC(=O)c2cccc(OC)c2)c1	NR1D1 modulator 20 | Rev-erbA confirm inactive
O=C1C2C3C=CC(C3)C2C(=O)N1c1cccc(-c2nc3ccccc3o2)c1 (stereo not drawn)	NR1D1 modulator 29 | Rev-erbA confirm inactive
CC(=O)C1=CCC(c2ccc(Cl)cc2)N(S(=O)(=O)c2ccc(C)cc2)C1 (stereo not drawn)	none (no result: NR2E3 ag-2)
CCc1cc2ccc(C)cc2nc1SCC(=O)Nc1cc(C)on1	NR1D1 modulator 17 | Rev-erbA confirm inactive
COc1cc(-c2noc(-c3cccc(Cl)c3)n2)cc(OC)c1OC	NR1D1 modulator 73.6 | Rev-erbA confirm 122.7
O=C1COc2ccccc2C(c2nc3ccccc3[nH]2)N1C1CC1 (stereo not drawn)	none (no result: NR2E3 ag-2)
O=C(CSc1ccc(-c2ccncc2)nn1)c1ccc(Cl)cc1	none
CC(=O)c1cc(-c2ccc3[nH]ccc3c2)c(=O)n2c1CCC2	none (no result: NR2E3 ag-1, PG9 Ab binder, NR2E3 ag-2)
Cc1cc(NC(=O)CSc2nc3c(cc2C#N)CCCC3)no1	NR1D1 modulator 35.4 | Rev-erbA confirm 25.9
CCc1cccc(Nc2cc(C)n(-c3cccc(CC)c3)c(=O)c2)c1	none (no result: NR2E3 ag-1, NR2E3 ag-2)
O=C1CCN(S(=O)(=O)c2ccccc2)CCN1CCOCc1ccc(C(F)(F)F)cc1	none
Cc1ccc(NC(=O)c2c(C(F)(F)F)nn(C)c2SCc2ccc(Cl)cc2)cc1C	none
CN1C(=O)c2cc(NC(=O)Nc3ccccc3)ccc2OC[C@H]2O[C@@H](CC(=O)N[C@H]3CCN(Cc4ccccc4)C3)CC[C@@H]21	none (no result: NR2E3 ag-1, PG9 Ab binder, NR2E3 ag-2)
O=[N+]([O-])c1cc(-c2cnc3ccccc3n2)ccc1Cl	NR1D1 modulator 93 | Rev-erbA confirm 68 | RORg counter inactive
Cc1ccc(-n2c(SCC(=O)Nc3cccc(S(=O)(=O)NC4=NCCCCC4)c3)nc3ccccc3c2=O)cc1	NR1D1 modulator 80 | Rev-erbA confirm 42 | RORg counter inactive
Cc1cc(O)c2c(CN3CCN(Cc4ccccc4)CC3)cc(=O)oc2c1	none
O=C(CSc1nnc(-c2cccs2)o1)c1ccc2c(c1)OCO2	NR1D1 modulator 115 (no result: NR2E3 ag-1, PG9 Ab binder, NR2E3 ag-2) | Rev-erbA confirm 134 | RORg counter inactive
O=C(CSc1nc(-c2ccco2)cc(C(F)(F)F)n1)N1CCCc2ccccc21	NR1D1 modulator 25 | Rev-erbA confirm inactive
NC(=O)c1cc(Cc2ccccc2)sc1NC(=O)c1ccco1	none
COc1ccccc1-c1cc(-c2ccccc2)nc(SC(C(N)=O)c2ccccc2)c1C#N (stereo not drawn)	NR1D1 modulator 39 | Rev-erbA confirm 20
COC(=O)c1c(NC(=S)NNS(=O)(=O)c2ccc(OC)cc2OC)sc2c1CCCCCC2	NR1D1 modulator 32 (no result: NR2E3 ag-2) | Rev-erbA confirm inactive
O=C(N1CCC(n2nc(-c3ccccc3)oc2=O)CC1)C1(c2ccccc2)CCCC1	none (no result: NR2E3 ag-1, PG9 Ab binder, NR2E3 ag-2)
COC(=O)C1CN(Cc2ccc(F)cc2)CCS(=O)(=O)N1Cc1cn(Cc2ccc(C)cc2)nn1 (stereo not drawn)	none (no result: NR2E3 ag-1, PG9 Ab binder, NR2E3 ag-2)
O=C(CCCCCn1c(=S)[nH]c2ccc(N3CCOCC3)cc2c1=O)NCc1ccccc1Cl	none
CCSc1nc2ccc(C)cc2cc1C#N	NR1D1 modulator 30 | Rev-erbA confirm inactive
Cc1cc(=O)oc2cc(OC(C)C(=O)Nc3ccc(C(N)=O)cc3)ccc12 (stereo not drawn)	none
CCCNC(=O)c1ccc(N2CCC3(CC2)CC(c2ccccc2)=NO3)c(NC(=O)c2ccco2)c1	none
Cc1nc2c(C)cccn2c(=O)c1NC(=O)c1cccc2ccccc12	NR1D1 modulator 28.7 | Rev-erbA confirm inactive
